From ChEMBL document CHEMBL3286377, “Microwave-assisted synthesis of C-8 aryl and heteroaryl inosines and determination of their inhibitory activities against Plasmodium falciparum purine nucleoside phosphorylase” (Eur J Med Chem, 2014)
The source made the active and inactive calls. No cut-off for these calls is given here.

Legend:
[1] = test system: Plasmodium falciparum; assay: Inhibition of Plasmodium falciparum PNP expressed in Escherichia coli BL21(DE3) using inosine as substrate at 200 uM by spectrophotometric analysis
[2] = test system: Influenza A virus H3N2; assay: Antiviral activity against Influenza A virus H3N2 assessed as inhibition of virus-induced cytopathicity at 100 uM by cell-based assay; assay type: functional, organism-based
Method in brief: (§1)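 Inhibition of virus-induced cytopathicity in confluent cell monolayers (HEL, Vero, HeLa or MDCK cells), tested at varying compound concentrations with 100 µM the level assessed. Cytopathicity was scored once it was complete in untreated virus-infected controls. Activity is expressed as EC50, the concentration reducing virus-induced cytopathicity by 50%.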

[3] = test system: Influenza A virus; assay: Antiviral activity against Influenza A virus H1N1 assessed as inhibition of virus-induced cytopathicity at 100 uM by cell-based assay; assay type: functional, organism-based; method in brief: as §1
[4] = test system: Vero; assay: Cytotoxicity against African green monkey Vero cells up to 100 uM; assay type: cell-based; settings: chlorocebus sabaeus
[5] = Hydrolytic stability of the compound in phosphate buffer at 50 uM at pH 7.4 up to 24 hrs by HPLC analysis; assay type: physicochemical; settings: pH 7.4, 24 h
Method in brief: (§2)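 A 5 mM DMSO stock was diluted to 50 µM final in phosphate (pH 7.4), citrate (pH 5.0) or trifluoroacetate (pH 1.2) buffer and incubated at 37 °C. Aliquots taken at 0, 0.5, 1, 4 and 24 h were analysed by reverse-phase HPLC. The mobile phase ran from 10 to 100% acetonitrile against water with 0.05% TFA over 20 min, at 1.0 mL/min.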

[6] = test system: Vaccinia virus; assay: Antiviral activity against Vaccinia virus Lederle assessed as inhibition of virus-induced cytopathicity at 100 uM by cell-based assay; assay type: functional, organism-based; settings: Orthopoxvirus vaccinia
Method in brief: (§3)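 Confluent HEL, Vero, HeLa or MDCK monolayers were infected with 100 CCID50 of virus in the presence of varying compound concentrations, with 100 µM the level assessed. Cytopathic effect was recorded once it was complete in untreated infected controls. EC50 is the concentration reducing virus-induced cytopathicity by 50%.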

[7] = Hydrolytic stability of the compound in citrate buffer at 50 uM at pH 5 up to 24 hrs by HPLC analysis; assay type: physicochemical; settings: pH 5, 24 h; method in brief: as §2
[8] = test system: Human alphaherpesvirus 2; assay: Antiviral activity against Herpes simplex virus type 2 Lyons assessed as inhibition of virus-induced cytopathicity at 100 uM by cell-based assay; assay type: functional, organism-based
Method in brief: (§4)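 Confluent HEL, Vero, HeLa or MDCK monolayers were infected with 100 CCID50 of virus in the presence of varying compound concentrations. Activity is expressed as EC50, the concentration that halves virus-induced cytopathicity.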

[9] = test system: HEL; assay: Cytotoxicity against HEL up to 100 uM; assay type: cell-based; settings: human
[10] = test system: Coxsackievirus B4; assay: Antiviral activity against Coxsackievirus B4 assessed as inhibition of virus-induced cytopathicity at 100 uM by cell-based assay; assay type: functional, organism-based; method in brief: as §4
[11] = test system: Respiratory syncytial virus; assay: Antiviral activity against Respiratory syncytial virus Long assessed as inhibition of virus-induced cytopathicity at 100 uM by cell-based assay; assay type: functional, organism-based; method in brief: as §4
[12] = test system: Human alphaherpesvirus 1; assay: Antiviral activity against thymidine kinase-deficient ACV-resistant Herpes simplex virus type 1 KOS assessed as inhibition of virus-induced cytopathicity at 100 uM by cell-based assay; assay type: functional, organism-based; method in brief: as §3
[13] = test system: Human alphaherpesvirus 1; assay: Antiviral activity against Herpes simplex virus type 1 KOS assessed as inhibition of virus-induced cytopathicity at 100 uM by cell-based assay; assay type: functional, organism-based; method in brief: as §4
[14] = test system: Punta Toro virus; assay: Antiviral activity against Punta Toro virus assessed as inhibition of virus-induced cytopathicity at 100 uM by cell-based assay; assay type: functional, organism-based; method in brief: as §4
[15] = test system: Influenza B virus; assay: Antiviral activity against Influenza B virus assessed as inhibition of virus-induced cytopathicity at 100 uM by cell-based assay; assay type: functional, organism-based; method in brief: as §1
[16] = test system: Vesicular stomatitis virus; assay: Antiviral activity against Vesicular stomatitis virus assessed as inhibition of virus-induced cytopathicity at 100 uM by cell-based assay; assay type: functional, organism-based; method in brief: as §3
[17] = test system: CCRF-CEM; assay: Cytotoxicity against human CEM cells up to 100 uM; assay type: cell-based
[18] = test system: HeLa; assay: Cytotoxicity against human HeLa cells up to 100 uM; assay type: cell-based
[19] = test system: Sindbis virus; assay: Antiviral activity against Sindbis virus assessed as inhibition of virus-induced cytopathicity at 100 uM by cell-based assay; assay type: functional, organism-based; method in brief: as §4
[20] = test system: Human respirovirus 3; assay: Antiviral activity against Parainfluenza virus 3 assessed as inhibition of virus-induced cytopathicity at 100 uM by cell-based assay; assay type: functional, organism-based; method in brief: as §4
[21] = Half life of the compound in trifluoroacetate buffer at 50 uM at pH 1.2 by HPLC analysis; assay type: physicochemical; method in brief: as §2
[22] = test system: Human alphaherpesvirus 2; assay: Antiviral activity against Herpes simplex virus type 2 G assessed as inhibition of virus-induced cytopathicity at 100 uM by cell-based assay; assay type: functional, organism-based; settings: strain G; method in brief: as §4
[23] = test system: MDCK; assay: Cytotoxicity against MDCK cells up to 100 uM; assay type: cell-based, Canis lupus familiaris; settings: dog
[24] = test system: Mammalian orthoreovirus 1; assay: Antiviral activity against Reovirus 1 assessed as inhibition of virus-induced cytopathicity at 100 uM by cell-based assay; assay type: functional; method in brief: as §4

O=c1[nH]cnc2c1nc(-c1cccnc1)n2[C@@H]1O[C@H](CO)[C@@H](O)[C@H]1O
inhibition [1]: inactive | Activity [2]: inactive | Activity [3]: inactive | Activity [4]: Non-toxic | Stability [5]: Stable | Activity [6]: inactive | Stability [7]: Stable | Activity [8]: inactive | Activity [9]: Non-toxic | Activity [10]: inactive | Activity [11]: inactive | Activity [12]: inactive | Activity [13]: inactive | Activity [14]: inactive | Activity [15]: inactive | Activity [16]: inactive | Activity [17]: Non-toxic | Activity [18]: Non-toxic | Activity [19]: inactive | Activity [20]: inactive | half-life at 50 µM [21]: 15 h | Activity [22]: inactive | Activity [23]: Non-toxic | Activity [24]: inactive
